{"source": "ChEMBL document CHEMBL5678817", "about": "“FTBMT, a Novel and Selective GPR52 Agonist, Demonstrates Antipsychotic-Like and Procognitive Effects in Rodents, Revealing a Potential Therapeutic Agent for Schizophrenia” (J Pharmacol Exp Ther, 2017)", "key": {"[1]": {"target": "Sodium-dependent serotonin transporter (Homo sapiens) (UniProt P31645)", "sequence (P31645 whole entry, looked up)": "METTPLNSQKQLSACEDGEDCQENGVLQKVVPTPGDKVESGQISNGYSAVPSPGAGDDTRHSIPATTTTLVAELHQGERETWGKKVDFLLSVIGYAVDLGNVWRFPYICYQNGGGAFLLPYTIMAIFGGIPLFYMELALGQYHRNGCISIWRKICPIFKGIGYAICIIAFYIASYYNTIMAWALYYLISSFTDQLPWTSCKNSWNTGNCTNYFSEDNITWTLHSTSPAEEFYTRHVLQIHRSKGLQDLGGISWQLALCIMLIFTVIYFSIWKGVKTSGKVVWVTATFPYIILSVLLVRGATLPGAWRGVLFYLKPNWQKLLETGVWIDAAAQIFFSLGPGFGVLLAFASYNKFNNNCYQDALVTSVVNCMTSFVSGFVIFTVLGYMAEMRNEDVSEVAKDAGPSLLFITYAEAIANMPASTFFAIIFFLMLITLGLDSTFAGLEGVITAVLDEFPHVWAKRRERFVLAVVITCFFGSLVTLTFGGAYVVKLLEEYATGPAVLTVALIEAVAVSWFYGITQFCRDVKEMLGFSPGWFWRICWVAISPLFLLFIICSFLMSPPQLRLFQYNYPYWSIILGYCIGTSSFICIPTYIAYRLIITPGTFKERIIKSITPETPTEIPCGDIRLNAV", "test": "Inhibition of SERT receptor (unknown origin) at 10 uM relative to control", "summary_of_the_method": "(§1)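 Part of a 98-target external biochemical selectivity panel that used radioligand/receptor binding-type assays. Compound tested once at 10 µM. Results are reported as % inhibition versus control; negative values mean stimulation of receptor activity.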"}, "Mus musculus [2]": {"system": "Mus musculus", "test": "Antipsychotic activity in C57BL/6N mouse assessed as increase in Egr-2 mRNA expression at 3 to 100 mg/kg, po measured for 1 hr by qPCR analysis", "type": "functional, organism-based", "conditions": "dose 3-100 mg/kg", "summary_of_the_method": "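Mice dosed orally at 3–100 mg/kg or vehicle. Tissues taken 1 h post-dose, NAc shell and striatum dissected, frozen on dry ice. IEG mRNA quantified by qPCR (absolute or ΔΔCt); n = 5–6; mean ± SEM.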"}, "Homo sapiens [3]": {"organism": "Homo sapiens", "test": "Inhibition of NA+/K+ ATPase (unknown origin) at 10 uM relative to control", "summary_of_the_method": "(§2)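 Enzyme activity assays from the same 98-target biochemical panel. Single test concentration of 10 µM. Read-out is % inhibition of enzyme activity relative to control; negative percentages indicate activation of the enzyme.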"}, "[4]": {"target": "Nitric oxide synthase 1 (Homo sapiens) (UniProt P29475)", "sequence (P29475 whole entry)": "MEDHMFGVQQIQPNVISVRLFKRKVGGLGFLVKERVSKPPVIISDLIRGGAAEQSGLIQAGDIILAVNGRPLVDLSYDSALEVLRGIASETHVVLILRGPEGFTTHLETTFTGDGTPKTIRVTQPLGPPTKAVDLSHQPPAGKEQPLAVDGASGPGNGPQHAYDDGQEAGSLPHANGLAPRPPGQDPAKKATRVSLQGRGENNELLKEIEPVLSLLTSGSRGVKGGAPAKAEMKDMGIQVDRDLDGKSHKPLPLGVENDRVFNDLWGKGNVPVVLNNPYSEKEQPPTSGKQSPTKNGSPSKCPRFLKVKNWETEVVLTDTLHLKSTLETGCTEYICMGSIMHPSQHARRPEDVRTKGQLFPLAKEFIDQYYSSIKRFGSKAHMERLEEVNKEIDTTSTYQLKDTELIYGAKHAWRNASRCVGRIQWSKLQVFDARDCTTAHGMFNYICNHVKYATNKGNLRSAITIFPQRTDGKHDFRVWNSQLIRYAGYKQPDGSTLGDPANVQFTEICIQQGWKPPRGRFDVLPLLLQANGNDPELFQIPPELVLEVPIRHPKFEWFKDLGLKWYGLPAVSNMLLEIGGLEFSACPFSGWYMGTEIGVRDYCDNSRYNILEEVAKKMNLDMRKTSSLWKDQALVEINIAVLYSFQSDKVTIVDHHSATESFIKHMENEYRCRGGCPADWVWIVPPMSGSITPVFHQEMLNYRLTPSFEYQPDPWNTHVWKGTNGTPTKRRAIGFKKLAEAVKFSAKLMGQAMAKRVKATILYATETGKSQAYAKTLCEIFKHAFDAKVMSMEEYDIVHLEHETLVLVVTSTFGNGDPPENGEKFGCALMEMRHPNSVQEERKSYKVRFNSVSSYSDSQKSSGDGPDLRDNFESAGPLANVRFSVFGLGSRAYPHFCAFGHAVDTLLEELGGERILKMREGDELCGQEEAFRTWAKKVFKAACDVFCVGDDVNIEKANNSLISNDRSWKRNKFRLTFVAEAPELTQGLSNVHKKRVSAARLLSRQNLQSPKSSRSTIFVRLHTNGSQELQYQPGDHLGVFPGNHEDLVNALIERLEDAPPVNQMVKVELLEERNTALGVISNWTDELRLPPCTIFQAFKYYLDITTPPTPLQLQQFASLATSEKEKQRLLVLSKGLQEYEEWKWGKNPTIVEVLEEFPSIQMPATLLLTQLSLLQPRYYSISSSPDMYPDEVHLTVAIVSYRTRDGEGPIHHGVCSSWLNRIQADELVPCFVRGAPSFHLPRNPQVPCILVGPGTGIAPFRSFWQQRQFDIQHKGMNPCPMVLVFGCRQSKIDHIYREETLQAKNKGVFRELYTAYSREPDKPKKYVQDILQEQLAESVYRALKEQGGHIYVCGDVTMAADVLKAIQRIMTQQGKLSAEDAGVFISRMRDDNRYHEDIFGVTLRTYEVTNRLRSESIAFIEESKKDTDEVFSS", "test": "Inhibition of nNOS (unknown origin) at 10 uM relative to control", "summary_of_the_method": "(§3)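 Binding and enzyme panel run by an outside contractor against receptors, ion channels and enzymes. Each assay used a single 10 μM test concentration, and results are expressed as percent inhibition. A negative value means stimulation of receptor activity or activation of enzyme activity.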"}, "[5]": {"target": "Adenosine receptor A2a (Homo sapiens) (UniProt P29274)", "test": "Inhibition of Adenosine A2A receptor (unknown origin) at 10 uM relative to control", "summary_of_the_method": "(§4)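 Single-point screen at 10 μM across receptor, ion channel and enzyme binding or activity assays. Expressed as percent inhibition versus control; negative values denote stimulation.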"}, "[6]": {"target": "Alpha-1A adrenergic receptor (Homo sapiens) (UniProt P35348)", "sequence (P35348 whole entry)": "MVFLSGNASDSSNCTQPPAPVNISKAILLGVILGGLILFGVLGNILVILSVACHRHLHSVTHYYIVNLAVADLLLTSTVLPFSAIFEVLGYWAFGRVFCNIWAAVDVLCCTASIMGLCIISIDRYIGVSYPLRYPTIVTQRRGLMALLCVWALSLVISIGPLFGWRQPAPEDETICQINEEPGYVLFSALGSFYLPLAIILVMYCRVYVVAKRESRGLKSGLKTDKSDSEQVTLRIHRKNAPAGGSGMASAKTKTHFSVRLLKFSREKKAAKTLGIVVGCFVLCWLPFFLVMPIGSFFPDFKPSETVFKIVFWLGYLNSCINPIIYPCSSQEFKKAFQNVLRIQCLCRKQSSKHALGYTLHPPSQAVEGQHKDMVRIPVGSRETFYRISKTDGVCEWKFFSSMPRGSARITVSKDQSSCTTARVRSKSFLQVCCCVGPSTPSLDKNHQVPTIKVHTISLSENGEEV", "test": "Inhibition of Adrenergic alpha1 receptor (unknown origin) at 10 uM relative to control", "summary_of_the_method": "as §4"}, "[7]": {"target": "Voltage-gated L-type calcium channel (Homo sapiens, UniProt O60840+Q01668+Q13698+Q13936)", "test": "Inhibition of Calcium channel L-type (unknown origin) at 10 uM in presence of benzothiazepine relative to control", "type": "protein assay", "conditions": "probe benzothiazepine", "summary_of_the_method": "as §4"}, "Homo sapiens [8]": {"organism": "Homo sapiens", "test": "Inhibition of GABAB1A receptor (unknown origin) at 10 uM relative to control", "summary_of_the_method": "as §1"}, "[9]": {"target": "T1, Glutamate [NMDA] receptor (Homo sapiens) (UniProt Q05586+Q12879+Q13224+O15399+O60391+Q14957+Q8TCU5)", "test": "Inhibition of Glutamate NMDA receptor (unknown origin) at 10 uM relative to control", "type": "protein-complex assay", "summary_of_the_method": "as §1"}, "[10]": {"target": "Type-1 angiotensin II receptor (Homo sapiens) (UniProt P30556)", "sequence (P30556 whole entry)": "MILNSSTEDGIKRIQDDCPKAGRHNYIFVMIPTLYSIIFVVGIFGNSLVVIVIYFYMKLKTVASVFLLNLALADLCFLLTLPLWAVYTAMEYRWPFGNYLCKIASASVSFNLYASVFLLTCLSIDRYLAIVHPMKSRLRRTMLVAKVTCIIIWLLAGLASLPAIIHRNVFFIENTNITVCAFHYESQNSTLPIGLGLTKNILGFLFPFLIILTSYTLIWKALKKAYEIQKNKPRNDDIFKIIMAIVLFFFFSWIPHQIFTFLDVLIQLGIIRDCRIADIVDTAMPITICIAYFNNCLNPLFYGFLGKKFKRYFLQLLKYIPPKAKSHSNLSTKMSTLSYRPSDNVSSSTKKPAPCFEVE", "test": "Inhibition of AT1 receptor (unknown origin) at 10 uM relative to control", "summary_of_the_method": "as §4"}, "Mus musculus [11]": {"system": "Mus musculus", "test": "Pro-cognitive activity in C57BL/6N mouse assessed as increase in Egr-2 gene expression in hippocampus at 3 to 30 mg/kg, po […]", "type": "functional, organism-based", "conditions": "dose 3-30 mg/kg"}, "Homo sapiens [12]": {"organism": "Homo sapiens", "test": "Inhibition of non-selective GABAB receptor (unknown origin) at 10 uM relative to control", "summary_of_the_method": "as §3"}, "Homo sapiens [13]": {"organism": "Homo sapiens", "test": "Inhibition of Calcium channel N-type (unknown origin) at 10 uM relative to control", "summary_of_the_method": "as §4"}, "[14]": {"target": "GABA-A receptor; anion channel (Homo sapiens) (UniProt P14867+P47870+P18507+P28472+P48169+Q99928+Q9UN88+P34903+O00591+O14764+Q8N1C3+P18505+P78334+P47869+P31644+Q16445)", "test": "Inhibition of GABA receptor (unknown origin) at 10 uM relative to control", "type": "protein-complex assay", "summary_of_the_method": "as §1"}, "[15]": {"target": "Thromboxane A2 receptor (Homo sapiens) (UniProt P21731)", "sequence (P21731 whole entry)": "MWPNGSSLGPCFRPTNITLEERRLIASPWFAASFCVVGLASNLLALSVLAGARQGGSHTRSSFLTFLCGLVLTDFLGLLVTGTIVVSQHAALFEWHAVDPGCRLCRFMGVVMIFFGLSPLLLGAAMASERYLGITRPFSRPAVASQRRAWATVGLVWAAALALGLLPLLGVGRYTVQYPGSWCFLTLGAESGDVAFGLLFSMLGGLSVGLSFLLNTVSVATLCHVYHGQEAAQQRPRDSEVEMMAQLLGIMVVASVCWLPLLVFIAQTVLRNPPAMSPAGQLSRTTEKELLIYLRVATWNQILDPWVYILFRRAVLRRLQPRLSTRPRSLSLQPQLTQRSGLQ", "test": "Inhibition of Thromboxane A2 receptor (unknown origin) at 10 uM relative to control", "summary_of_the_method": "as §3"}, "[16]": {"target": "Beta-3 adrenergic receptor (Homo sapiens) (UniProt P13945)", "test": "Inhibition of Adrenergic beta3 (unknown origin) at 10 uM relative to control", "summary_of_the_method": "as §4"}, "Mus musculus [17]": {"system": "Mus musculus", "test": "Antipsychotic activity in GPR52 knockout mouse assessed as increase in phosphorylated CREB level in striatum at 30 mg/kg, po incubated for 60 mins by ELISA analysis", "type": "functional, organism-based"}, "Homo sapiens [18]": {"organism": "Homo sapiens", "test": "Inhibition of Glutamate receptor (unknown origin) at 10 uM relative to control", "summary_of_the_method": "as §1"}, "[19]": {"target": "T2, G-protein coupled receptor 52 (Homo sapiens, UniProt Q9Y2T5)", "T2 sequence (Q9Y2T5 whole entry)": "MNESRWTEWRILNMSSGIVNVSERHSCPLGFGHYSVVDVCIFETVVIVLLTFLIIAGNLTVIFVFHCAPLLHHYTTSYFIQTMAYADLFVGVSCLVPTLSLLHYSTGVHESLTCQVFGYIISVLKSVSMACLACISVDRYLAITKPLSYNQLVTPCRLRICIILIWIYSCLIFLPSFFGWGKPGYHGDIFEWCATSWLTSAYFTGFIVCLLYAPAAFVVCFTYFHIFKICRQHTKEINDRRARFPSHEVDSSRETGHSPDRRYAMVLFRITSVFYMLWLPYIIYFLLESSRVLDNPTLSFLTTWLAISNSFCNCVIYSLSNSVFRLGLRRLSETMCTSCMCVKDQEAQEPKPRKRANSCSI", "test": "Agonist activity at human GPR52 expressed in CHO cells assessed as increase in intracellular cAMP level incubated for 30 mins by Alphascreen assay", "type": "functional, cell-based", "summary_of_the_method": "(§5)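 CHO cells stably expressing human, mouse or rat GPR52, plus naïve CHO cells, at 10,000 cells/well. Stimulated in cAMP assay buffer for 30 min at 37 °C. Intracellular cAMP read by AlphaScreen.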"}, "Homo sapiens [20]": {"organism": "Homo sapiens", "test": "Inhibition of Glutamate kainate receptor (unknown origin) at 10 uM relative to control", "summary_of_the_method": "as §1"}, "[21]": {"target": "G protein-coupled receptor 52 (Rattus norvegicus) (UniProt A0A8I5ZQK1)", "test": "Agonist activity at GPR52 in rat Striatal neuron assessed as increase in c-fos mRNA expression by RT-PCR analysis", "type": "cell-based", "conditions": "filed as agonist", "summary_of_the_method": "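Rat primary striatal neurons (E18–19), used at DIV 13–16. Treated in HBSS with 5 mM HEPES pH 7.5 and 0.5% fatty-acid-free BSA for 15 or 60 min at 37 °C. Cells were homogenized in RLT buffer and IEG mRNA was quantified by qPCR using absolute or ΔΔCt relative quantification.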"}, "[22]": {"target": "Cholecystokinin receptor type A (Homo sapiens) (UniProt P32238)", "test": "Inhibition of CCK1 receptor (unknown origin) at 10 uM relative to control", "summary_of_the_method": "as §4"}, "[23]": {"target": "T1, Glutamate [NMDA] receptor (Homo sapiens)", "test": "Inhibition of Glutamate NMDA receptor (unknown origin) at 10 uM in presence of phencyclidine to control", "type": "protein-complex assay", "summary_of_the_method": "as §1"}, "[24]": {"target": "Small conductance calcium-activated potassium channel protein 2 (Homo sapiens) (UniProt Q9H2S1)", "sequence (Q9H2S1 whole entry)": "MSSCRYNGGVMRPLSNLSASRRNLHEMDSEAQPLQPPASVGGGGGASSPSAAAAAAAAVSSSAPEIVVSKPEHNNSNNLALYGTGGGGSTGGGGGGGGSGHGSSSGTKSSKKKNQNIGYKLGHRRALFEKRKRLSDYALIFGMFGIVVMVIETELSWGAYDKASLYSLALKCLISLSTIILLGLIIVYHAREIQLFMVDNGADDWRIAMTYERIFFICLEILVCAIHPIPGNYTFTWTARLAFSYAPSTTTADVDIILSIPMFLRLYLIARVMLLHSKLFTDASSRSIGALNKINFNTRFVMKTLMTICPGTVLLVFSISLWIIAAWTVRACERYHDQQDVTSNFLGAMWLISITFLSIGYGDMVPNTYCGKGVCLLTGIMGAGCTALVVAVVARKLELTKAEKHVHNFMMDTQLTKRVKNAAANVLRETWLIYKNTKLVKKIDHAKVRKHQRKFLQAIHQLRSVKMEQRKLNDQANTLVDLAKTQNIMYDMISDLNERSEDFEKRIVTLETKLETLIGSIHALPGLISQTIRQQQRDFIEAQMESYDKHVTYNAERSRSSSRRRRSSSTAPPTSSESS", "test": "Inhibition of SKCA2 (unknown origin) at 10 uM relative to control", "summary_of_the_method": "as §1"}, "[25]": {"target": "T2, G-protein coupled receptor 52", "test": "Agonist activity at human GPR52 expressed in CHO cells assessed as increase in intracellular cAMP level upto 10 uM incubated for 30 mins by Alphascreen assay", "type": "functional, cell-based", "summary_of_the_method": "as §5"}, "[26]": {"target": "G-protein coupled receptor 52 (Mus musculus, UniProt P0C5J4)", "test": "Agonist activity at mouse GPR52 expressed in CHO cells assessed as increase in intracellular cAMP level incubated for 30 mins by Alphascreen assay", "type": "functional, cell-based", "summary_of_the_method": "as §5"}, "[27]": {"target": "D(2) dopamine receptor (Homo sapiens) (UniProt P14416)", "test": "Inhibition of Dopamine D2 receptor (unknown origin) at 10 uM relative to control", "summary_of_the_method": "as §1"}, "[28]": {"target": "Rho-associated protein kinase 1 (Homo sapiens) (UniProt Q13464)", "test": "Inhibition of ROCK1 (unknown origin) at 10 uM relative to control", "summary_of_the_method": "as §2"}, "[29]": {"target": "Type-2 angiotensin II receptor (Homo sapiens) (UniProt P50052)", "sequence (P50052 whole entry)": "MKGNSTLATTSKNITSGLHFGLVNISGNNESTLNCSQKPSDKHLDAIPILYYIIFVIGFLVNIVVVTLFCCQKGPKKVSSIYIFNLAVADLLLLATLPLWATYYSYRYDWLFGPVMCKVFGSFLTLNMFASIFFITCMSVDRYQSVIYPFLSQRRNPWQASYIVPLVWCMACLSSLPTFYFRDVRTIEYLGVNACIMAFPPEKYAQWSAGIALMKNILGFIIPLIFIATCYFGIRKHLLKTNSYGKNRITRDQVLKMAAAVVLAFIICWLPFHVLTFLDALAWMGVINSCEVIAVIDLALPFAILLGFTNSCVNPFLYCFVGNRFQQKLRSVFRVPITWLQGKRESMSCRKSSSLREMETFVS", "test": "Inhibition of AT2 receptor (unknown origin) at 10 uM relative to control", "summary_of_the_method": "as §4"}, "[30]": {"target": "Muscarinic acetylcholine receptor M1 (Homo sapiens) (UniProt P11229)", "sequence (P11229 whole entry)": "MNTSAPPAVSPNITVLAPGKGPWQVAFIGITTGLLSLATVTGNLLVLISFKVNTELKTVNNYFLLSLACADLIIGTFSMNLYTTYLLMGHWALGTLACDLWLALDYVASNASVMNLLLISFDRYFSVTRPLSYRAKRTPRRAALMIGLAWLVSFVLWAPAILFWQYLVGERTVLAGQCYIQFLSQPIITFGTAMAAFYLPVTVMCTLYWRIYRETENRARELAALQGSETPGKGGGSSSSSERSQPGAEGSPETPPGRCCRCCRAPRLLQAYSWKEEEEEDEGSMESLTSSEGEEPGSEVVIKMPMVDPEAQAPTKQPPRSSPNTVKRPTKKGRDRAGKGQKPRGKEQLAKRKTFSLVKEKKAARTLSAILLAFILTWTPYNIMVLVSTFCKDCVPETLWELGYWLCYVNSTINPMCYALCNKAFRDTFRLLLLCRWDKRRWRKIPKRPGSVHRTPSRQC", "test": "Inhibition of Muscarinic M1 receptor (unknown origin) at 10 uM relative to control", "summary_of_the_method": "as §1"}}, "note": "The source made the active and inactive calls. No cut-off for these calls is given here.", "data": [{"smiles": "Cc1cc(-n2nc(Cc3cc(F)cc(C(F)(F)F)c3)nc2C)ccc1C(N)=O", "note": "[TP-024]", "values": [{"measurement": "inhibition", "setting": "[1]", "result": 8, "unit": "%"}, {"measurement": "Activity", "setting": "Mus musculus [2]", "result": "Active"}, {"measurement": "inhibition", "setting": "Homo sapiens [3]", "result": -2, "unit": "%"}, {"measurement": "inhibition", "setting": "[4]", "result": 11, "unit": "%"}, {"measurement": "inhibition", "setting": "[5]", "result": 0, "unit": "%"}, {"measurement": "inhibition", "setting": "[6]", "result": 3, "unit": "%"}, {"measurement": "inhibition at 10 µM", "setting": "[7]", "result": 19, "unit": "%"}, {"measurement": "inhibition", "setting": "Homo sapiens [8]", "result": 5, "unit": "%"}, {"measurement": "inhibition", "setting": "[9]", "result": -7, "unit": "%"}, {"measurement": "inhibition", "setting": "[10]", "result": 9, "unit": "%"}, {"measurement": "Activity", "setting": "Mus musculus [11]", "result": "Active"}, {"measurement": "inhibition", "setting": "Homo sapiens [12]", "result": 0, "unit": "%"}, {"measurement": "inhibition", "setting": "Homo sapiens [13]", "result": -9, "unit": "%"}, {"measurement": "inhibition", "setting": "[14]", "result": 2, "unit": "%"}, {"measurement": "inhibition", "setting": "[15]", "result": -6, "unit": "%"}, {"measurement": "inhibition", "setting": "[16]", "result": 0, "unit": "%"}, {"measurement": "Activity", "setting": "Mus musculus [17]", "result": "inactive"}, {"measurement": "inhibition", "setting": "Homo sapiens [18]", "result": 2, "unit": "%"}, {"measurement": "EC50", "setting": "[19]", "result": 93.3, "unit": "nM"}, {"measurement": "inhibition", "setting": "Homo sapiens [20]", "result": 2, "unit": "%"}, {"measurement": "Activity", "setting": "[21]", "result": "Active"}, {"measurement": "inhibition", "setting": "[22]", "result": 6, "unit": "%"}, {"measurement": "inhibition", "setting": "[23]", "result": 4, "unit": "%"}, {"measurement": "inhibition", "setting": "[24]", "result": -1, "unit": "%"}, {"measurement": "Activity", "setting": "[25]", "result": "inactive"}, {"measurement": "EC50", "setting": "[26]", "result": 141, "unit": "nM"}, {"measurement": "inhibition", "setting": "[27]", "result": 5, "unit": "%"}, {"measurement": "inhibition", "setting": "[28]", "result": 9, "unit": "%"}, {"measurement": "inhibition", "setting": "[29]", "result": 1, "unit": "%"}, {"measurement": "inhibition", "setting": "[30]", "result": 4, "unit": "%"}]}]}
